In ChEMBL document CHEMBL3046412, “Ring substituted 3-phenyl-1-(2-pyrazinyl)-2-propen-1-ones as potential photosynthesis-inhibiting, antifungal and antimycobacterial agents” (Farmaco, 2002):
Values after ≈ are worked out from the molar mass of the structure shown.

Key:
[1] = tested on: Trichophyton mentagrophytes; test: Antifungal activity against Trichophyton mentagrophytes 445 after 120 hr by microdilution broth method; assay type: functional; settings: Trichophyton mentagrophytes, 445, 120 h
How it was run: (§1)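 Broth microdilution in RPMI 1640 buffered to pH 7.0 with 0.165 M MOPS; compounds in DMSO, with compound-free controls. Strain subcultured and kept on Sabouraud dextrose agar at 4 °C. Conidia were suspended in sterile 0.85% saline, counted in a Bürker chamber to 1.0–5.0×10⁵ cfu ml⁻¹ stock, and diluted 1:20 in medium. Static incubation at 35 °C. MIC is 80% growth inhibition versus control.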

[2] = tested on: Trichophyton mentagrophytes; test: Antifungal activity against Trichophyton mentagrophytes 445 after 72 hr by microdilution broth method; assay type: functional; settings: Trichophyton mentagrophytes, 445, 72 h; how it was run: as §1
[3] = tested on: Mycobacterium tuberculosis; test: Antimycobacterial activity against Mycobacterium tuberculosis H37Rv ATCC 27294 at 12.5 ug/ml by microplate alamar blue assay relative to control; assay type: functional
[4] = tested on: Chlorella vulgaris; test: Inhibition of photosynthesis in Chlorella vulgaris chloroplast assessed as reduction of oxygen evolution rate after 4 hr by spectrophotometric analysis; assay type: functional
[5] = tested on: Spinacia oleracea; test: Inhibition of photosynthesis in Spinacia oleracea (spinach) chloroplast assessed as reduction of oxygen evolution rate after 4 hr by spectrophotometric analysis; assay type: functional
How it was run: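 Oxygen evolution rate was measured in spinach chloroplasts at 30 mg l⁻¹, read spectrophotometrically with 2,6-dichlorophenol–indophenol as electron acceptor.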

[6] = tested on: Chlorella vulgaris; test: Inhibition of photosynthesis in Chlorella vulgaris assessed as reduction of chlorophyll production at 0.1 mM/l after 7 days by spectrophotometric analysis; assay type: functional; settings: 168 h
How it was run: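 Statically cultured Chlorella vulgaris suspensions were exposed to 0.1 mmol l⁻¹ compound, with 1% solvent in samples and control. After 7 days, chlorophyll was extracted into N,N-dimethylformamide and quantified spectrophotometrically.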

[7] = tested on: Pichia kudriavzevii; test: Antifungal activity against Pichia kudriavzevii E 28 after 24 hr by microdilution broth method; assay type: functional; settings: E 28, 24 h
How it was run: (§2)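 Broth microdilution in RPMI 1640 buffered to pH 7.0 with 0.165 M MOPS; compounds dissolved in DMSO; drug-free controls included. Strains were kept on Sabouraud dextrose agar at 4 °C and passaged onto SDA before testing. Yeasts, conidia or sporangiospores were suspended in 0.85% saline to a stock of 1.0–5.0×10⁵ cfu ml⁻¹, then diluted 1:20 in medium. Plates were incubated statically at 35 °C.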

[8] = tested on: Candida tropicalis; test: Antifungal activity against Candida tropicalis 156 after 48 hr by microdilution broth method; assay type: functional; settings: Candida tropicalis, 156, 48 h; how it was run: as §2
[9] = tested on: Aspergillus fumigatus; test: Antifungal activity against Aspergillus fumigatus 231 after 24 hr by microdilution broth method; assay type: functional; settings: Aspergillus fumigatus, 231, 24 h; how it was run: as §2
[10] = tested on: Nakaseomyces glabratus; test: Antifungal activity against Candida glabrata 20/I after 24 hr by microdilution broth method; assay type: functional; how it was run: as §2
[11] = tested on: Candida albicans; test: Antifungal activity against Candida albicans ATCC 44859 after 48 hr by microdilution broth method; assay type: functional; settings: ATCC 44859, 48 h; how it was run: as §2
[12] = tested on: Candida tropicalis; test: Antifungal activity against Candida tropicalis 156 after 24 hr by microdilution broth method; assay type: functional; settings: Candida tropicalis, 156, 24 h; how it was run: as §2
[13] = tested on: Pichia kudriavzevii; test: Antifungal activity against Pichia kudriavzevii E 28 after 48 hr by microdilution broth method; assay type: functional; settings: E 28, 48 h; how it was run: as §2
[14] = tested on: Lichtheimia corymbifera; test: Antifungal activity against Lichtheimia corymbifera 272 after 48 hr by microdilution broth method; assay type: functional; settings: Lichtheimia corymbifera, 272, 48 h; how it was run: as §2
[15] = tested on: Nakaseomyces glabratus; test: Antifungal activity against Candida glabrata 20/I after 48 hr by microdilution broth method; assay type: functional; how it was run: as §2
[16] = tested on: Trichosporon beigelii; test: Antifungal activity against Trichosporon beigelii 1188 after 48 hr by microdilution broth method; assay type: functional; settings: Trichosporon beigelii, 1188, 48 h; how it was run: as §2
[17] = tested on: Trichosporon beigelii; test: Antifungal activity against Trichosporon beigelii 1188 after 24 hr by microdilution broth method; assay type: functional; settings: Trichosporon beigelii, 1188, 24 h; how it was run: as §2
[18] = tested on: Candida albicans; test: Antifungal activity against Candida albicans ATCC 44859 after 24 hr by microdilution broth method; assay type: functional; settings: ATCC 44859, 24 h; how it was run: as §2
[19] = tested on: Aspergillus fumigatus; test: Antifungal activity against Aspergillus fumigatus 231 after 48 hr by microdilution broth method; assay type: functional; settings: Aspergillus fumigatus, 231, 48 h; how it was run: as §2
[20] = tested on: Lichtheimia corymbifera; test: Antifungal activity against Lichtheimia corymbifera 272 after 24 hr by microdilution broth method; assay type: functional; settings: Lichtheimia corymbifera, 272, 24 h; how it was run: as §2

| SMILES | MIC80 [1] | MIC80 [2] | inhibition at 12.5 µg/mL [3] | IC50 [4] | IC50 [5] | inhibition at 100 µM [6] | other results |
| --- | --- | --- | --- | --- | --- | --- | --- |
| O=C(/C=C/c1ccc(O)cc1)c1cnccn1 | 125 µM (≈ 28.3 µg/mL) | 62.5 µM (≈ 14.1 µg/mL) | 42% | – | – | – | – |
| CC(C)Cc1cnc(C(=O)/C=C/c2ccc(O)cc2)cn1 | > 500 µM | > 500 µM | 63% | 232 µM | 235 µM | 35% | – |
| CCCCc1cnc(C(=O)/C=C/c2ccc(O)cc2)cn1 | 62.5 µM (≈ 17.6 µg/mL) | 31.2 µM (≈ 8.82 µg/mL) | 51% | 265 µM | 306 µM | 10% | – |
| CCCc1cnc(C(=O)/C=C/c2ccc(O)cc2)cn1 | 62.5 µM (≈ 16.8 µg/mL) | 31.2 µM (≈ 8.38 µg/mL) | 35% | 514 µM | 399 µM | 12% | – |
| CN(C)c1ccc(/C=C/C(=O)c2cnccn2)cc1 | > 62.5 µM | > 62.5 µM | 26% | – | – | – | – |
| CC(C)Cc1cnc(C(=O)/C=C/c2ccc(N(C)C)cc2)cn1 | > 250 µM | 250 µM (≈ 77.4 µg/mL) | 10% | – | – | – | – |
| CCCCc1cnc(C(=O)/C=C/c2ccc(N(C)C)cc2)cn1 | > 250 µM | > 250 µM | 0% | – | – | – | – |
| CCCc1cnc(C(=O)/C=C/c2ccc(N(C)C)cc2)cn1 | > 250 µM | > 250 µM | 8% | – | – | – | – |
| CCCCCCCCSc1cc(C(N)=S)ccn1 | – | – | – | 48 µM | 72 µM | 100% | – |
| CC(C)(C)c1ncc(C(=O)Nc2cc(O)cc(Cl)c2)nc1Cl | – | – | – | 99 µM | 105 µM | – | – |
| CC(C)(C)c1cnc(C(=O)Nc2cccc(O)c2)cn1 | – | – | – | 329 µM | 478 µM | – | – |
| COc1cc(/C=C/C(=O)c2cnccn2)ccc1O | – | 125 µM (≈ 32 µg/mL) | 35% | – | – | – | – |
| COc1cc(/C=C/C(=O)c2cnc(CC(C)C)cn2)ccc1O | – | 250 µM (≈ 78.1 µg/mL) | 53% | – | – | – | – |
| CCCCc1cnc(C(=O)/C=C/c2ccc(O)c(OC)c2)cn1 | – | > 100 µM | 45% | – | – | – | – |
| CCCc1cnc(C(=O)/C=C/c2ccc(O)c(OC)c2)cn1 | – | > 125 µM | 20% | – | – | – | – |
| O=C(/C=C/c1ccccc1O)c1cnccn1 | 31.2 µM (≈ 7.07 µg/mL) | 15.6 µM (≈ 3.53 µg/mL) | 55% | – | – | – | MIC80 [7]: 125 µM (≈ 28.3 µg/mL); MIC80 [8]: 250 µM (≈ 56.6 µg/mL); MIC80 [9]: 125 µM (≈ 28.3 µg/mL); MIC80 [10]: 125 µM (≈ 28.3 µg/mL); MIC80 [11]: 62.5 µM (≈ 14.1 µg/mL); MIC80 [12]: 125 µM (≈ 28.3 µg/mL); MIC80 [13]: 250 µM (≈ 56.6 µg/mL); MIC80 [14]: 250 µM (≈ 56.6 µg/mL); MIC80 [15]: 250 µM (≈ 56.6 µg/mL); MIC80 [16]: 250 µM (≈ 56.6 µg/mL); MIC80 [17]: 125 µM (≈ 28.3 µg/mL); MIC80 [18]: 62.5 µM (≈ 14.1 µg/mL); MIC80 [19]: 250 µM (≈ 56.6 µg/mL); MIC80 [20]: 125 µM (≈ 28.3 µg/mL) |
| CC(C)Cc1cnc(C(=O)/C=C/c2ccccc2O)cn1 | – | 31.2 µM (≈ 8.82 µg/mL) | 20% | 63 µM | 144 µM | 92% | – |
| CCCCc1cnc(C(=O)/C=C/c2ccccc2O)cn1 | 15.6 µM (≈ 4.41 µg/mL) | 3.91 µM (≈ 1.1 µg/mL) | 33% | 147 µM | 184 µM | 89% | – |
| CCCc1cnc(C(=O)/C=C/c2ccccc2O)cn1 | 7.81 µM (≈ 2.1 µg/mL) | 7.81 µM (≈ 2.1 µg/mL) | 50% | 100 µM | 187 µM | 68% | – |
| CC(=O)N1CCN(c2ccc(OCC3COC(Cn4ccnc4)(c4ccc(Cl)cc4Cl)O3)cc2)CC1 (centres undefined) [KETOCONAZOLE] | 1.95 µM (≈ 1.04 µg/mL) | 0.24 µM (≈ 0.128 µg/mL) | – | – | – | – | MIC80 [7]: 1.95 µM (≈ 1.04 µg/mL); MIC80 [8]: 7.81 µM (≈ 4.15 µg/mL); MIC80 [9]: 7.81 µM (≈ 4.15 µg/mL); MIC80 [10]: 0.49 µM (≈ 0.26 µg/mL); MIC80 [11]: ≤ 0.06 µM; MIC80 [12]: 3.91 µM (≈ 2.08 µg/mL); MIC80 [13]: 1.95 µM (≈ 1.04 µg/mL); MIC80 [14]: 15.6 µM (≈ 8.31 µg/mL); MIC80 [15]: 1.95 µM (≈ 1.04 µg/mL); MIC80 [16]: ≤ 0.06 µM; MIC80 [17]: ≤ 0.06 µM; MIC80 [18]: ≤ 0.06 µM; MIC80 [19]: 7.81 µM (≈ 4.15 µg/mL); MIC80 [20]: 15.6 µM (≈ 8.31 µg/mL) |
| NC(=O)c1cnccn1 [PYRAZINAMIDE] | – | – | 100% | – | – | – | – |
